What was measured:
[1] = biological target: T1, Voltage-gated L-type calcium channel (Homo sapiens, UniProt Q13936+Q13698+Q01668+O60840); assay: Inhibition of voltage-dependent L-type calcium channel in human SH-SY5Y cells assessed as protection against glutamate-induced excitotoxicity by measuring recovery of cell viability at 20 uM measured after 24 hrs by alamar blue-based fluorescence method relative to control
[2] = biological target: T2, Voltage-gated L-type calcium channel (Rattus norvegicus, UniProt P22002+Q02485+P27732); assay: (§1) Inhibition of voltage-dependent L-type calcium channel in Wistar rat brain slices assessed as protection against oxygen glucose deprivation/reperfusion-induced injury by measuring recovery of LDH release at 20 uM administered at onset of reperfusion period measured after 90 mins by spectrophotometric assay relative to control; parameters: scale not given: the % may be the effect or the level left; conditions: 1.5 h
[3] = biological target: T2, Voltage-gated L-type calcium channel; assay: as §1, with “edema formation” for “LDH release”, “mins” for “mins by spectrophotometric assay”; parameters: scale not given: the % may be the effect or the level left; conditions: 1.5 h
[4] = tested on: Aorta; assay: Inhibition of calcium-induced contraction in K+-depolarized guinea pig aortic strips at 10^-7 M relative to control; format: tissue-based; conditions: Cavia porcellus
[5] = tested on: Right cardiac atrium; assay: Negative chronotropic activity in guinea pig spontaneously beating right atrium assessed as decrease in atrial rate at 5 x 10^-7 M relative to control; format: ADME, tissue-based, Cavia porcellus; parameters: scale not given: the % may be the effect or the level left; conditions: 0.5 µM
[6] = tested on: Left cardiac atrium; assay: Negative inotropic activity in guinea pig left atrium assessed as decrease in developed tension at 0.001 to 100 uM relative to control; format: ADME, tissue-based; conditions: Cavia porcellus
[7] = tested on: Right cardiac atrium; assay: Negative chronotropic activity in guinea pig spontaneously beating right atrium assessed as decrease in atrial rate; format: tissue-based; conditions: Cavia porcellus
[8] = Selectivity ratio of EC50 for negative chronotropic activity in guinea pig spontaneously beating right atrium to EC50 for negative inotropic activity in guinea pig left atrium; format: ADME, tissue-based, Cavia porcellus
[9] = biological target: T1, Voltage-gated L-type calcium channel; assay: as §1, with “human U373MG cells” for “Wistar rat brain slices”, “cell viability” for “LDH release”, “16 hrs” for “90 mins”, “alamar blue” for “spectrophotometric”; format: cell-based
Summary of the method: (§2)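 U-373 MG astrocytoma cells seeded at 30000 cells/ml and grown 24 or 48 h (37 °C/5% CO2). OGD: 24 h at 37 °C in glucose-free DMEM pre-bubbled with 95% N2/5% CO2, in a sealed nitrogen-flushed chamber. Then 16 h reperfusion in normal medium; compounds added at reperfusion, diluted from DMSO stock (DMSO ≤0.1%). Viability by alamarBlue, 4 h at 37 °C, fluorescence ex 530–560/em 590 nm. Expressed as % recovery from injury, mean ± S.E. of ≥3 experiments in sixuplicate.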

[10] = tested on: Left cardiac atrium; assay: Negative inotropic activity in guinea pig left atrium assessed as decrease in developed tension at 5 x 10^-6 M relative to control; format: ADME, tissue-based, Cavia porcellus; parameters: scale not given: the % may be the effect or the level left; conditions: 5 µM
[11] = biological target: T1, Voltage-gated L-type calcium channel; assay: as §1, with “human U373MG cells” for “Wistar rat brain slices”, “cell viability” for “LDH release”, “1” for “20”, “16 hrs” for “90 mins”, “alamar blue” for “spectrophotometric”; format: cell-based; summary of the method: as §2
[12] = biological target: T1, Voltage-gated L-type calcium channel; assay: Inhibition of voltage-dependent L-type calcium channel in human SH-SY5Y cells assessed as protection against glutamate-induced excitotoxicity by measuring recovery of cell viability at 1 uM measured after 24 hrs by alamar blue-based fluorescence method relative to control
[13] = tested on: Aorta; assay: Inhibition of calcium-induced contraction in K+-depolarized guinea pig aortic strips at 10^-4 M relative to control; format: tissue-based; conditions: Cavia porcellus
[14] = tested on: Right cardiac atrium; assay: Negative chronotropic activity in guinea pig spontaneously beating right atrium assessed as decrease in atrial rate at 5 x 10^-6 M relative to control; format: ADME, tissue-based, Cavia porcellus; parameters: scale not given: the % may be the effect or the level left; conditions: 5 µM
[15] = tested on: Aorta; assay: Inhibition of calcium-induced contraction in K+-depolarized guinea pig aortic strips; format: ADME, tissue-based; conditions: Cavia porcellus
[16] = tested on: Left cardiac atrium; assay: Negative inotropic activity in guinea pig left atrium assessed as decrease in developed tension at 10^-5 M relative to control; parameters: scale not given: the % may be the effect or the level left; conditions: 10 µM
[17] = tested on: Left cardiac atrium; assay: Negative inotropic activity in guinea pig left atrium assessed as decrease in developed tension at 5 x 10^-5 M relative to control; format: ADME, tissue-based, Cavia porcellus; parameters: scale not given: the % may be the effect or the level left; conditions: 50 µM
[18] = tested on: Aorta; assay: Inhibition of calcium-induced contraction in K+-depolarized guinea pig aortic strips at 5 x 10^-6 M relative to control; format: tissue-based; conditions: Cavia porcellus
[19] = tested on: Right cardiac atrium; assay: Negative chronotropic activity in guinea pig spontaneously beating right atrium assessed as decrease in atrial rate at 10^-7 M relative to control; format: ADME, tissue-based, Cavia porcellus; parameters: scale not given: the % may be the effect or the level left; conditions: 0.1 µM

Compound	Activity [1] [%]	Activity [2] [%]	Activity [3] [%]	inhibition at 0.1 µM [4] [%]	Activity [5] [%]	EC50 [6] [nM]	EC50 [7] [nM]	Ratio EC50 [8]	Activity [9] [%]	Activity [10] [%]	Activity [11] [%]	Activity [12] [%]	inhibition at 100 µM [13] [%]	Activity [14] [%]	IC50 [15] [nM]	Activity [16] [%]	Activity [17] [%]	inhibition at 5 µM [18] [%]	Activity [19] [%]
CCOC(=O)C1=C(C)NC(C)=C(C(=O)OCC)C1c1c(-c2ccc(F)cc2)nc2sccn12	59.3	72.4	89.4	6	91	64	1650	25 to 56	43.6	79	36.6	42.6	–	–	–	–	–	–	–
CCOC(=O)C1=C(C)NC(C)=C(C(=O)OCC)C1c1c(-c2cc(F)c(F)cc2F)nc2sccn12	54.7	< 5	< 5	–	–	160	1240	< 10	30.6	–	7.4	< 5	62	93	5570	78	–	–	–
CCOC(=O)C1=C(C)NC(C)=C(C(=O)OCC)C1c1c(-c2ccc(Br)c([N+](=O)[O-])c2)nc2sccn12	59.2	< 5	< 5	–	–	1270	4.3	–	32.4	–	< 5	< 5	–	–	–	–	53	41	90

From ChEMBL document CHEMBL4385592, “4-Imidazo[2,1-b]thiazole-1,4-DHPs and neuroprotection: preliminary study in hits searching” (Eur J Med Chem, 2019)
